Laboratory results published in ChEMBL document CHEMBL4819096, “Antibacterial activity of noscapine analogs” (Bioorg Med Chem Lett, 2021).
Calls of active or inactive are those of the source.

Assays:
Escherichia coli [1] = assay: Antibacterial activity against Escherichia coli assessed as inhibition of bacterial growth measured after 16 to 20 hrs by two-fold serial microbroth dilution method; assay type: functional; settings: time 16-20 hrs
In short: (§1)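 Broth microdilution in LB and M9 medium. Inoculum adjusted to about 5 × 10⁵ cells/ml. Compound diluted twofold serially in microplate wells, then plates covered and incubated at 37 °C with shaking. Growth read as OD600. MIC taken as the lowest concentration giving no growth after 16–20 h.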

[2] = Cytotoxicity against human HEK293 cells assessed as reduction in cell viability measured after 28 hrs by PrestoBlue reagent based fluorescence analysis
In short: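 HEK293 cells seeded at 25*10³ per well in DMEM with 10% FBS, 2 mM L-Glu and 50 µg/ml gentamicin. Cells held 24 h at 37 °C, 5% CO2 before compound was added (final DMSO 0.1%), then incubated 28 h. Viability read by PrestoBlue fluorescence at 590 nm, expressed relative to 0.1% DMSO control (100%). CC50 derived by curve fitting.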

Escherichia coli [3] = assay: Antibacterial activity against ampicillin/cefotaxime/tetracycline/ceftriaxone-resistant Escherichia coli mx7 assessed as inhibition of bacterial growth measured after 16 to 20 hrs by two-fold serial microbroth dilution method; assay type: functional, organism-based; settings: time 16-20 hrs
In short: (§2)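 Broth microdilution MIC in LB and M9 medium. Inoculum adjusted to about 5 × 10⁵ cells/ml. Compound serially diluted twofold. Plates covered and incubated at 37 °C with shaking. OD600 read; MIC taken as the lowest concentration giving no growth after 16–20 h.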

Enterobacter cloacae = assay: Antibacterial activity against ampicillin/cefotaxime/tetracycline/ceftriaxone-resistant Enterobacter cloacae O3 assessed as inhibition of bacterial growth measured after 16 to 20 hrs by two-fold serial microbroth dilution method; assay type: functional, organism-based; settings: time 16-20 hrs; in short: as §2
Morganella morganii = assay: Antibacterial activity against Morganella morganii R36 assessed as inhibition of bacterial growth measured after 16 to 20 hrs by two-fold serial microbroth dilution method; assay type: functional, organism-based; settings: time 16-20 hrs; in short: as §1
Pseudomonas aeruginosa [4] = assay: Antibacterial activity against Pseudomonas aeruginosa R42 assessed as inhibition of bacterial growth measured after 16 to 20 hrs by two-fold serial microbroth dilution method; assay type: functional, organism-based; settings: time 16-20 hrs; in short: as §1
Klebsiella pneumoniae = assay: Antibacterial activity against ampicillin/fosfomycin-resistant Klebsiella pneumonia 181210171-2 assessed as inhibition of bacterial growth measured after 16 to 20 hrs by two-fold serial microbroth dilution method; assay type: functional, organism-based; settings: time 16-20 hrs; in short: as §2
Enterobacter = assay: Antibacterial activity against Enterobacter sp. O54 assessed as inhibition of bacterial growth measured after 16 to 20 hrs by two-fold serial microbroth dilution method; assay type: functional, organism-based; settings: time 16-20 hrs; in short: as §1
Proteus sp. = assay: Antibacterial activity against ampicillin/cefotaxime/tetracycline/ceftriaxone/fosfomycin-resistant Proteus sp. O14 assessed as inhibition of bacterial growth measured after 16 to 20 hrs by two-fold serial microbroth dilution method; assay type: functional, organism-based; settings: time 16-20 hrs; in short: as §2
Citrobacter koseri = assay: Antibacterial activity against Citrobacter koseri R38 assessed as inhibition of bacterial growth measured after 16 to 20 hrs by two-fold serial microbroth dilution method; assay type: functional, organism-based; settings: time 16-20 hrs; in short: as §1
Pseudomonas aeruginosa [5] = assay: Antibacterial activity against ampicillin/cefotaxime-resistant Pseudomonas aeruginosa ATCC 27853 assessed as inhibition of bacterial growth measured after 16 to 20 hrs by two-fold serial microbroth dilution method; assay type: functional, organism-based; settings: time 16-20 hrs; in short: as §2
Hafnia alvei = assay: Antibacterial activity against Ampicillin resistant Hafnia alvei O31 assessed as inhibition of bacterial growth measured after 16 to 20 hrs by two-fold serial microbroth dilution method; assay type: functional, organism-based; settings: time 16-20 hrs; in short: as §2
Proteus vulgaris = assay: Antibacterial activity against Proteus vulgaris O41 assessed as inhibition of bacterial growth measured after 16 to 20 hrs by two-fold serial microbroth dilution method; assay type: functional, organism-based; settings: time 16-20 hrs; in short: as §1
Candida albicans = assay: Antibacterial activity against ampicillin/cefotaxime/tetracycline/ceftriaxone/fosfomycin-resistant Candida albicans 181210169-1 assessed as inhibition of fungal growth measured after 16 to 20 hrs by two-fold serial microbroth dilution method; assay type: functional, organism-based; settings: time 16-20 hrs; in short: as §2
Klebsiella aerogenes = assay: Antibacterial activity against Enterobacter aerogenes R41 assessed as inhibition of bacterial growth measured after 16 to 20 hrs by two-fold serial microbroth dilution method; assay type: functional, organism-based; settings: time 16-20 hrs; in short: as §1
Klebsiella oxytoca = assay: Antibacterial activity against Klebsiella oxytoca R48 assessed as inhibition of bacterial growth measured after 16 to 20 hrs by two-fold serial microbroth dilution method; assay type: functional, organism-based; settings: time 16-20 hrs; in short: as §1
Staphylococcus aureus = assay: Antibacterial activity against Fosfomycin resistant Staphylococcus aureus ATCC USA 206 assessed as inhibition of bacterial growth measured after 16 to 20 hrs by two-fold serial microbroth dilution method; assay type: functional, organism-based; settings: time 16-20 hrs; in short: as §2
Bacillus subtilis = assay: Antibacterial activity against Bacillus subtilis 3HM assessed as inhibition of bacterial growth measured after 16 to 20 hrs by two-fold serial microbroth dilution method; assay type: functional, organism-based; settings: time 16-20 hrs; in short: as §1
Escherichia coli [6] = assay: Antibacterial activity against Escherichia coli ATCC25922 assessed as inhibition of bacterial growth measured after 16 to 20 hrs by two-fold serial microbroth dilution method; assay type: functional, organism-based; settings: ATCC 25922, time 16-20 hrs; in short: as §1
Aeromonas = assay: Antibacterial activity against Aeromonas sp. O9 assessed as inhibition of bacterial growth measured after 16 to 20 hrs by two-fold serial microbroth dilution method; assay type: functional, organism-based; settings: time 16-20 hrs; in short: as §1
HEK293 [7] = assay: Induction of cell cycle arrest in human HEK293 cells assessed as decrease in accumulation of cells at G1 phase at 14.9 uM measured after 24 hrs by propidium iodide staining based flow cytometry; settings: hek293, 24 h
In short: (§3)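 HEK293 cells exposed to compound or vehicle (0.1% DMSO), then harvested by centrifugation (400 × g, 5 min). Fixed/permeabilized in ice-cold 70% ethanol for 24 h at −20 °C, PBS-washed twice, treated with RNase A (0.5 mg/ml) for 5 min at room temperature, then PI (50 µg/ml) for 30 min. DNA content measured by flow cytometry on a linear scale. At least duplicate runs; mean ± S.E.M.; Wilcoxon test versus vehicle.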

HEK293 [8] = assay: Induction of cell cycle arrest in human HEK293 cells assessed as increase in accumulation of cells at G2/M phase at 14.9 uM after 24 hrs by propidium iodide staining based flow cytometry; settings: hek293, 24 h; in short: as §3
HEK293 [9] = assay: Induction of cell cycle arrest in human HEK293 cells assessed as increase in accumulation of apoptotic cells at sub G1 phase at 14.9 uM after 24 hrs by propidium iodide staining based flow cytometry; settings: hek293, 24 h; in short: as §3
HEK293 [10] = assay: Induction of cell cycle arrest in human HEK293 cells assessed as increase in accumulation of cells at S phase at 12.6 uM after 24 hrs by propidium iodide staining based flow cytometry; settings: hek293, 24 h; in short: as §3
HEK293 [11] = assay: Induction of cell cycle arrest in human HEK293 cells assessed as increase in accumulation of apoptotic cells at sub G1 phase at 12.6 uM after 72 hrs by propidium iodide staining based flow cytometry; settings: hek293, 72 h; in short: as §3

CCOc1ccc(/C=C/C(=O)CC2c3c(cc4c(c3OC)OCO4)CC[N+]2(C)C)cc1 (stereo not given)
active: Activity (Proteus vulgaris) | Activity (Staphylococcus aureus)
17.8 µM: CC50 at 28 h [2]
inactive: Activity (Escherichia coli [3]) | Activity (Enterobacter cloacae) | Activity (Morganella morganii) | Activity (Pseudomonas aeruginosa [4]) | Activity (Klebsiella pneumoniae) | Activity (Enterobacter) | Activity (Proteus sp.) | Activity (Citrobacter koseri) | Activity (Pseudomonas aeruginosa [5]) | Activity (Hafnia alvei) | Activity (Candida albicans) | Activity (Klebsiella aerogenes) | Activity (Klebsiella oxytoca) | Activity (Bacillus subtilis) | Activity (Escherichia coli [6]) | Activity (Aeromonas)
90.7 µM: MIC (Escherichia coli [1])

COc1c2c(cc3c1C(CC(=O)/C=C/C1C(C)=CCCC1(C)C)[N+](C)(C)CC3)OCO2 (stereo not given)
inactive: Activity (Escherichia coli [3]) | Activity (Enterobacter cloacae) | Activity (Morganella morganii) | Activity (Pseudomonas aeruginosa [4]) | Activity (Klebsiella pneumoniae) | Activity (Enterobacter) | Activity (Proteus sp.) | Activity (Citrobacter koseri) | Activity (Pseudomonas aeruginosa [5]) | Activity (Hafnia alvei) | Activity (Proteus vulgaris) | Activity (Candida albicans) | Activity (Klebsiella aerogenes) | Activity (Klebsiella oxytoca) | Activity (Staphylococcus aureus) | Activity (Escherichia coli [6]) | Activity (Aeromonas)
16.2 µM: CC50 at 28 h [2]
22.6 µM: MIC (Escherichia coli [1])
active: Activity (Bacillus subtilis)

COc1c2c(cc3c1C(CC(=O)c1ccc(CC(C)C)cc1)[N+](C)(C)CC3)OCO2 (stereo not given)
inactive: Activity (Pseudomonas aeruginosa [5])
23.3 µM: MIC (Escherichia coli [1])
13.3 µM: CC50 at 28 h [2]
active: Activity (Escherichia coli [3]) | Activity (Enterobacter cloacae) | Activity (Morganella morganii) | Activity (Pseudomonas aeruginosa [4]) | Activity (Klebsiella pneumoniae) | Activity (Enterobacter) | Activity (Proteus sp.) | Activity (Citrobacter koseri) | Activity (Hafnia alvei) | Activity (Proteus vulgaris) | Activity (Candida albicans) | Activity (Klebsiella aerogenes) | Activity (Klebsiella oxytoca) | Activity (Staphylococcus aureus) | Activity (Bacillus subtilis) | Activity (Escherichia coli [6]) | Activity (Aeromonas)

COc1c2c(cc3c1C(CC(=O)c1c(O)n(C)c(=S)n(C)c1=O)N(C)CC3)OCO2 (stereo not given)
> 100 µM: CC50 at 28 h [2]
115 µM: MIC (Escherichia coli [1])
inactive: Activity (Escherichia coli [3]) | Activity (Enterobacter cloacae) | Activity (Morganella morganii) | Activity (Pseudomonas aeruginosa [4]) | Activity (Klebsiella pneumoniae) | Activity (Proteus sp.) | Activity (Citrobacter koseri) | Activity (Pseudomonas aeruginosa [5]) | Activity (Hafnia alvei) | Activity (Proteus vulgaris) | Activity (Klebsiella aerogenes) | Activity (Klebsiella oxytoca) | Activity (Escherichia coli [6]) | Activity (Aeromonas)
active: Activity (Enterobacter) | Activity (Candida albicans) | Activity (Staphylococcus aureus) | Activity (Bacillus subtilis)

COc1c2c(cc3c1C(CC(=O)/C=C/C1=C(C)CCCC1(C)C)[N+](C)(C)CC3)OCO2.[I-] (stereo not given)
Toxic: Activity (HEK293 [7]) | Activity (HEK293 [8]) | Activity (HEK293 [9])
active: Activity (Escherichia coli [3]) | Activity (Enterobacter cloacae) | Activity (Morganella morganii) | Activity (Pseudomonas aeruginosa [4]) | Activity (Klebsiella pneumoniae) | Activity (Hafnia alvei) | Activity (Candida albicans) | Activity (Klebsiella aerogenes) | Activity (Klebsiella oxytoca) | Activity (Staphylococcus aureus) | Activity (Bacillus subtilis) | Activity (Escherichia coli [6]) | Activity (Aeromonas)
inactive: Activity (Enterobacter) | Activity (Proteus sp.) | Activity (Citrobacter koseri) | Activity (Pseudomonas aeruginosa [5]) | Activity (Proteus vulgaris)
14.9 µM: CC50 at 28 h [2]
22.6 µM: MIC (Escherichia coli [1])

COc1c2c(cc3c1C(CC(=O)/C=C/C1CC=C(C)CC1C)[N+](C)(C)CC3)OCO2 (stereo not given)
active: Activity (Escherichia coli [3]) | Activity (Morganella morganii) | Activity (Candida albicans) | Activity (Staphylococcus aureus) | Activity (Bacillus subtilis) | Activity (Escherichia coli [6])
inactive: Activity (Enterobacter cloacae) | Activity (Pseudomonas aeruginosa [4]) | Activity (Klebsiella pneumoniae) | Activity (Enterobacter) | Activity (Proteus sp.) | Activity (Citrobacter koseri) | Activity (Pseudomonas aeruginosa [5]) | Activity (Hafnia alvei) | Activity (Proteus vulgaris) | Activity (Klebsiella aerogenes) | Activity (Klebsiella oxytoca) | Activity (Aeromonas)
46.3 µM: MIC (Escherichia coli [1])
10.4 µM: CC50 at 28 h [2]

CCCc1ccc(C(=O)CC2c3c(cc4c(c3OC)OCO4)CC[N+]2(C)C)cc1.[I-] (stereo not given)
12.6 µM: CC50 at 28 h [2]
Toxic: Activity (HEK293 [10]) | Activity (HEK293 [11])
active: Activity (Escherichia coli [3]) | Activity (Enterobacter cloacae) | Activity (Morganella morganii) | Activity (Pseudomonas aeruginosa [4]) | Activity (Klebsiella pneumoniae) | Activity (Enterobacter) | Activity (Proteus sp.) | Activity (Hafnia alvei) | Activity (Proteus vulgaris) | Activity (Candida albicans) | Activity (Klebsiella aerogenes) | Activity (Staphylococcus aureus) | Activity (Bacillus subtilis) | Activity (Escherichia coli [6]) | Activity (Aeromonas)
inactive: Activity (Citrobacter koseri) | Activity (Pseudomonas aeruginosa [5]) | Activity (Klebsiella oxytoca)
11.3 µM: MIC (Escherichia coli [1])

COc1c2c(cc3c1C(CC(=O)c1ccc4c5c(cccc15)CC4)[N+](C)(C)CC3)OCO2 (stereo not given)
17 µM: CC50 at 28 h [2]
active: Activity (Bacillus subtilis)
inactive: Activity (Escherichia coli [3]) | Activity (Enterobacter cloacae) | Activity (Morganella morganii) | Activity (Pseudomonas aeruginosa [4]) | Activity (Klebsiella pneumoniae) | Activity (Enterobacter) | Activity (Proteus sp.) | Activity (Citrobacter koseri) | Activity (Pseudomonas aeruginosa [5]) | Activity (Hafnia alvei) | Activity (Proteus vulgaris) | Activity (Candida albicans) | Activity (Klebsiella aerogenes) | Activity (Klebsiella oxytoca) | Activity (Staphylococcus aureus) | Activity (Escherichia coli [6]) | Activity (Aeromonas)
12.2 µM: MIC (Escherichia coli [1])
